Experiments:
Type in all cases: functional
[1] = Growth inhibition of human BT549 cells at 10 uM after 48 hrs by sulforhodamine B assay; details: BT-549, 48 h, read-out: GI
In short: (§1)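 Run at NCI on the 60-line panel. Cells grown in RPMI 1640 with 5% FBS and 2 mM L-glutamine, plated at 5000–40,000 cells/well by doubling time, and held 24 h at 37 °C before dosing. Drug (DMSO stock) given at a single final 10 µM in triplicate wells for 48 h. Adherent cells fixed with cold TCA (10% final), suspension cells with 16% TCA. SRB stain read at 515 nm. Percent growth from Tz, C and Ti.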

[2] = Growth inhibition of human UO31 cells at 10 uM after 48 hrs by sulforhodamine B assay; details: UO-31, 48 h, read-out: GI
In short: (§2)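 NCI-60 panel, adherent cells grown in RPMI 1640 with 5% FBS and 2 mM L-glutamine, plated at 5000–40,000 cells/well and preincubated 24 h at 37 °C, 5% CO2. 10 µM final compound from DMSO stock, triplicate wells, 48 h. Fixed with cold TCA (10% final, 60 min, 4 °C) and stained with 0.4% SRB. Absorbance read at 515 nm; growth calculated against time-zero and control wells.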

HT-29 = experiment: Growth inhibition of human HT-29 cells at 10 uM after 48 hrs by sulforhodamine B assay; details: HT-29, 48 h, read-out: GI; in short: as §1
[3] = Growth inhibition of human HOP92 cells at 10 uM after 48 hrs by sulforhodamine B assay; details: HOP-92, 48 h, read-out: GI; in short: as §1
[4] = Growth inhibition of human HCT15 cells at 10 uM after 48 hrs by sulforhodamine B assay; details: HCT-15, 48 h, read-out: GI; in short: as §1
[5] = Growth inhibition of human IGROV1 cells at 10 uM after 48 hrs by sulforhodamine B assay; details: IGROV-1, 48 h, read-out: GI; in short: as §1
CCRF-CEM = experiment: Growth inhibition of human CCRF-CEM cells at 10 uM after 48 hrs by sulforhodamine B assay; details: read-out: GI; in short: as §1
[6] = Growth inhibition of human SKOV3 cells at 10 uM after 48 hrs by sulforhodamine B assay; details: SK-OV-3, 48 h, read-out: GI; in short: as §1
[7] = Growth inhibition of human SNB19 cells at 10 uM after 48 hrs by sulforhodamine B assay; details: SNB-19, 48 h, read-out: GI; in short: as §1
U-251 = experiment: Growth inhibition of human U251 cells at 10 uM after 48 hrs by sulforhodamine B assay; details: U-251, 48 h, read-out: GI; in short: as §2
Malme-3M = experiment: Growth inhibition of human MALME-3M cells at 10 uM after 48 hrs by sulforhodamine B assay; details: read-out: GI; in short: as §1
M14 = experiment: Growth inhibition of human M14 cells at 10 uM after 48 hrs by sulforhodamine B assay; details: M14, 48 h, read-out: GI; in short: as §1
[8] = Growth inhibition of human Caki1 cells at 10 uM after 48 hrs by sulforhodamine B assay; details: CAKI-1, 48 h, read-out: GI; in short: as §1
A549 = experiment: Growth inhibition of human A549 cells at 10 uM after 48 hrs by sulforhodamine B assay; details: A549, 48 h, read-out: GI; in short: as §1
MDA-MB-231 = experiment: Growth inhibition of human MDA-MB-231 cells at 10 uM after 48 hrs by sulforhodamine B assay; details: MDA-MB-231, 48 h, read-out: GI; in short: as §1
NCI-H460 = experiment: Growth inhibition of human NCI-H460 cells at 10 uM after 48 hrs by sulforhodamine B assay; details: NCI-H460, 48 h, read-out: GI; in short: as §1
MCF7 = experiment: Growth inhibition of human MCF7 cells at 10 uM after 48 hrs by sulforhodamine B assay; details: MCF7, 48 h, read-out: GI; in short: as §1
[9] = Growth inhibition of human SF268 cells at 10 uM after 48 hrs by sulforhodamine B assay; details: SF-268, 48 h, read-out: GI; in short: as §1
[10] = Growth inhibition of human RXF393 cells at 10 uM after 48 hrs by sulforhodamine B assay; details: RXF 393, 48 h, read-out: GI; in short: as §1
[11] = Growth inhibition of human UACC62 cells at 10 uM after 48 hrs by sulforhodamine B assay; details: UACC-62, 48 h, read-out: GI; in short: as §2
ACHN = experiment: Growth inhibition of human ACHN cells at 10 uM after 48 hrs by sulforhodamine B assay; details: read-out: GI; in short: as §1
[12] = Growth inhibition of human OVCAR4 cells at 10 uM after 48 hrs by sulforhodamine B assay; details: OVCAR-4, 48 h, read-out: GI; in short: as §1
NCI-H226 = experiment: Growth inhibition of human NCI-H226 cells at 10 uM after 48 hrs by sulforhodamine B assay; details: NCI-H226, 48 h, read-out: GI; in short: as §1
[13] = Growth inhibition of human SF295 cells at 10 uM after 48 hrs by sulforhodamine B assay; details: SF-295, 48 h, read-out: GI; in short: as §1
[14] = Growth inhibition of human OVCAR5 cells at 10 uM after 48 hrs by sulforhodamine B assay; details: OVCAR-5, 48 h, read-out: GI; in short: as §1
[15] = Growth inhibition of human NCI-ADR-RES cells at 10 uM after 48 hrs by sulforhodamine B assay; details: read-out: GI; in short: as §1
SK-MEL-28 = experiment: Growth inhibition of human SK-MEL-28 cells at 10 uM after 48 hrs by sulforhodamine B assay; details: SK-MEL-28, 48 h, read-out: GI; in short: as §1
NCI-H23 = experiment: Growth inhibition of human NCI-H23 cells at 10 uM after 48 hrs by sulforhodamine B assay; details: NCI-H23, 48 h, read-out: GI; in short: as §1
[16] = Growth inhibition of human COLO205 cells at 10 uM after 48 hrs by sulforhodamine B assay; details: COLO 205, 48 h, read-out: GI; in short: as §1
K562 = experiment: Growth inhibition of human K562 cells at 10 uM after 48 hrs by sulforhodamine B assay; details: K562, 48 h, read-out: GI; in short: as §1
[17] = Growth inhibition of human LOXIMVI cells at 10 uM after 48 hrs by sulforhodamine B assay; details: LOX IMVI, read-out: GI; in short: as §1
T47D = experiment: Growth inhibition of human T47D cells at 10 uM after 48 hrs by sulforhodamine B assay; details: read-out: GI; in short: as §2
NCI-H322M = experiment: Growth inhibition of human NCI-H322M cells at 10 uM after 48 hrs by sulforhodamine B assay; details: read-out: GI; in short: as §1
NCI-H522 = experiment: Growth inhibition of human NCI-H522 cells at 10 uM after 48 hrs by sulforhodamine B assay; details: NCI-H522, 48 h, read-out: GI; in short: as §1
[18] = Growth inhibition of human HOP62 cells at 10 uM after 48 hrs by sulforhodamine B assay; details: HOP-62, 48 h, read-out: GI; in short: as §1
[19] = Growth inhibition of human OVCAR8 cells at 10 uM after 48 hrs by sulforhodamine B assay; details: OVCAR-8, 48 h, read-out: GI; in short: as §1
[20] = Growth inhibition of human SF539 cells at 10 uM after 48 hrs by sulforhodamine B assay; details: SF-539, 48 h, read-out: GI; in short: as §1

Compound: COc1ccc(Cc2nnc(Nc3ccc(NC(=O)Nc4cccc(Cl)c4)cc3)c3ccccc23)cc1
- inhibition of growth at 10 µM [1]: < 30%
- inhibition of growth at 10 µM [2]: < 30%
- inhibition of growth at 10 µM (HT-29): < 30%
- inhibition of growth at 10 µM [3]: < 30%
- inhibition of growth at 10 µM [4]: < 30%
- inhibition of growth at 10 µM [5]: < 30%
- inhibition of growth at 10 µM (CCRF-CEM): 41%
- inhibition of growth at 10 µM [6]: < 30%
- inhibition of growth at 10 µM [7]: < 30%
- inhibition of growth at 10 µM (U-251): < 30%
- inhibition of growth at 10 µM (Malme-3M): < 30%
- inhibition of growth at 10 µM (M14): < 30%
- inhibition of growth at 10 µM [8]: < 30%
- inhibition of growth at 10 µM (A549): 35%
- inhibition of growth at 10 µM (MDA-MB-231): < 30%
- inhibition of growth at 10 µM (NCI-H460): < 30%
- inhibition of growth at 10 µM (MCF7): < 30%
- inhibition of growth at 10 µM [9]: < 30%
- inhibition of growth at 10 µM [10]: 40%
- inhibition of growth at 10 µM [11]: < 30%
- inhibition of growth at 10 µM (ACHN): 39%
- inhibition of growth at 10 µM [12]: < 30%
- inhibition of growth at 10 µM (NCI-H226): < 30%
- inhibition of growth at 10 µM [13]: < 30%
- inhibition of growth at 10 µM [14]: < 30%
- inhibition of growth at 10 µM [15]: < 30%
- inhibition of growth at 10 µM (SK-MEL-28): < 30%
- inhibition of growth at 10 µM (NCI-H23): < 30%
- inhibition of growth at 10 µM [16]: < 30%
- inhibition of growth at 10 µM (K562): 30%
- inhibition of growth at 10 µM [17]: < 30%
- inhibition of growth at 10 µM (T47D): 39%
- inhibition of growth at 10 µM (NCI-H322M): < 30%
- inhibition of growth at 10 µM (NCI-H522): 57%
- inhibition of growth at 10 µM [18]: < 30%
- inhibition of growth at 10 µM [19]: < 30%
- inhibition of growth at 10 µM [20]: < 30%

Compound: COc1ccc(Cc2nnc(Nc3ccc(NC(=O)Nc4cccc(OC)c4)cc3)c3ccccc23)cc1
- inhibition of growth at 10 µM [1]: < 30%
- inhibition of growth at 10 µM [2]: < 30%
- inhibition of growth at 10 µM (HT-29): < 30%
- inhibition of growth at 10 µM [3]: < 30%
- inhibition of growth at 10 µM [4]: < 30%
- inhibition of growth at 10 µM [5]: < 30%
- inhibition of growth at 10 µM (CCRF-CEM): < 30%
- inhibition of growth at 10 µM [6]: < 30%
- inhibition of growth at 10 µM [7]: < 30%
- inhibition of growth at 10 µM (U-251): 32%
- inhibition of growth at 10 µM (Malme-3M): < 30%
- inhibition of growth at 10 µM (M14): < 30%
- inhibition of growth at 10 µM [8]: < 30%
- inhibition of growth at 10 µM (A549): < 30%
- inhibition of growth at 10 µM (MDA-MB-231): < 30%
- inhibition of growth at 10 µM (NCI-H460): < 30%
- inhibition of growth at 10 µM (MCF7): < 30%
- inhibition of growth at 10 µM [9]: < 30%
- inhibition of growth at 10 µM [10]: 50%
- inhibition of growth at 10 µM [11]: < 30%
- inhibition of growth at 10 µM (ACHN): < 30%
- inhibition of growth at 10 µM [12]: < 30%
- inhibition of growth at 10 µM (NCI-H226): < 30%
- inhibition of growth at 10 µM [13]: < 30%
- inhibition of growth at 10 µM [14]: < 30%
- inhibition of growth at 10 µM [15]: < 30%
- inhibition of growth at 10 µM (SK-MEL-28): < 30%
- inhibition of growth at 10 µM (NCI-H23): < 30%
- inhibition of growth at 10 µM [16]: < 30%
- inhibition of growth at 10 µM (K562): < 30%
- inhibition of growth at 10 µM [17]: < 30%
- inhibition of growth at 10 µM (T47D): < 30%
- inhibition of growth at 10 µM (NCI-H322M): < 30%
- inhibition of growth at 10 µM (NCI-H522): < 30%
- inhibition of growth at 10 µM [18]: < 30%
- inhibition of growth at 10 µM [19]: < 30%
- inhibition of growth at 10 µM [20]: 35%
